Results on five molecules are retold here after ChEMBL document CHEMBL1150770, “Design, synthesis and biological evaluation of bis(hydroxyphenyl) azoles as potent and selective non-steroidal inhibitors of 17beta-hydroxysteroid dehydrogenase type 1 (17beta-HSD1) for the treatment of estrogen-dependent diseases” (Bioorg Med Chem, 2008).

pIC50: −log10 of the molar value. Activity calls are given as the source filed them. The calls are words filed in the database; no cut-off is given here.

Series [1] concerns the target T1, 17-beta-hydroxysteroid dehydrogenase type 2 (Homo sapiens, UniProt P37059).
T1 sequence (P37059 whole entry): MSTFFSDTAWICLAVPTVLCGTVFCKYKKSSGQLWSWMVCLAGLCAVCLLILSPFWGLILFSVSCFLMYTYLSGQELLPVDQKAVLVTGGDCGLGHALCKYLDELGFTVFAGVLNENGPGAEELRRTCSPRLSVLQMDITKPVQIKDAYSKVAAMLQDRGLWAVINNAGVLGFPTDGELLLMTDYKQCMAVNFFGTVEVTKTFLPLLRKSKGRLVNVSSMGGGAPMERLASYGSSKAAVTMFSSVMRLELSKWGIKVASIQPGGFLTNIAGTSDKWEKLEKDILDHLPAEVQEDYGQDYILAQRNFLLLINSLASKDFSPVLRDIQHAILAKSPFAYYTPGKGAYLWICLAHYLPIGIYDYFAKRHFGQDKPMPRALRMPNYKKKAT
The series can be described thus: Inhibition of human placental 17beta-HSD2 using 17-beta-estradiol substrate. The method, boiled down: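 Human placental microsomal fraction incubated 20 min at 37 °C with NAD+ (1500 µM), test compound and unlabelled plus [3H]-E2 (500 nM final). Extraction and HPLC with radio detection as for 17β-HSD1. Conversion = AUC(E1)/[AUC(E1)+AUC(E2)] × 100.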

Series [2] addresses Estrogen receptor beta (Homo sapiens) (UniProt Q92731). Put plainly: Displacement of [2,4,6,7-3H]17beta-estradiol from human recombinant ERbeta receptor relative to 17-beta-estradiol. The method, boiled down: (§1)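 ERα or ERβ (0.25 pmol) incubated with [2,4,6,7-3H]-E2 (10 nM) and test compound, 1 h, room temperature, 5% DMSO final. Non-specific binding with diethylstilbestrol (10 µM). Bound complexes captured on hydroxyapatite, washed, resuspended in ethanol and counted by liquid scintillation. RBA derived from inhibitor and E2 concentrations displacing 50% of bound labelled E2.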

Series [3] deals with T2, 17-beta-hydroxysteroid dehydrogenase type 1 (Homo sapiens, UniProt P14061).
T2 sequence (P14061 whole entry): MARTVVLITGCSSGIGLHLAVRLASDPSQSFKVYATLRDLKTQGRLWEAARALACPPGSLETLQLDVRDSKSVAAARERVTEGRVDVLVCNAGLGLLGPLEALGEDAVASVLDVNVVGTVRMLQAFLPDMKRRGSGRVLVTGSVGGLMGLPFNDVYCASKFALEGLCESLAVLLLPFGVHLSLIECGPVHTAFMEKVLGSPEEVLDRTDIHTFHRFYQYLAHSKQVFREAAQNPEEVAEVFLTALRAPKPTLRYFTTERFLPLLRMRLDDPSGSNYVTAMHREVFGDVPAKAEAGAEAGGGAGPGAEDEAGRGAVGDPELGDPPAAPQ
The series can be described thus: Inhibition of human placental 17beta-HSD1 using estrone substrate. The gist of the method:
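Cytosolic fraction of human placenta incubated at 37 °C with NADH (500 µM) and inhibitor in 50 mM phosphate buffer, 20% glycerol, 1 mM EDTA, DMSO 1% final. Started with unlabelled plus [3H]-E1 (500 nM final); stopped after 10 min with HgCl2, extracted into diethylether. E1/E2 separated by HPLC with radio detection.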

The target in series [4] is T3, Estrogen receptor (Homo sapiens) (UniProt P03372).
T3 sequence (whole entry): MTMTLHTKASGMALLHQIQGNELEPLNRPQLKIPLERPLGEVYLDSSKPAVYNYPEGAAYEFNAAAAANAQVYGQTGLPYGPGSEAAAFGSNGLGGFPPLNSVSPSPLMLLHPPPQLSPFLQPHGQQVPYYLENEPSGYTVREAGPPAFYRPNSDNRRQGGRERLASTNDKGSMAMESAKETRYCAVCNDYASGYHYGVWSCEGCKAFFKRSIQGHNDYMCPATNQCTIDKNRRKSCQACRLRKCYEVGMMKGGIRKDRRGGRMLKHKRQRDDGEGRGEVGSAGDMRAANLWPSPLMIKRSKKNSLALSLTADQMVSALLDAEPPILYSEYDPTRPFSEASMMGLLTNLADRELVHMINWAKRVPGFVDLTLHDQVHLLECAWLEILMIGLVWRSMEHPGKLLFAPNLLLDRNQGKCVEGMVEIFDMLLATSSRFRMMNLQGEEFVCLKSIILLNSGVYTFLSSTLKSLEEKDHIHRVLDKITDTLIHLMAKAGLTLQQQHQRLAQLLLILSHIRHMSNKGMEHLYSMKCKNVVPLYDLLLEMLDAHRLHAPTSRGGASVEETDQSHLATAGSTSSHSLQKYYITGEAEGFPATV
The series can be described thus: Displacement of [2,4,6,7-3H]17beta-estradiol from human recombinant ERalpha receptor relative to 17-beta-estradiol. The method, boiled down:
as §1

The species named for another series is Homo sapiens. Put plainly: Selectivity ratio of IC50 for human 17beta-HSD2 to IC50 for human 17beta-HSD1. The method, boiled down: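 Selectivity factor computed as IC50 for placental microsomal 17β-HSD2 (E2 500 nM, NAD+ 1500 µM) divided by IC50 for placental cytosolic 17β-HSD1 (E1 500 nM, NADH 500 µM).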
The target in series [5] is T2, 17-beta-hydroxysteroid dehydrogenase type 1. The series can be described thus: Inhibition of 17-beta-HSD1-mediated 17-beta-estradiol formation in human T47D cells. It is filed as cell-based. The gist of the method:
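T47D cells, which express both 17β-HSD1 and 17β-HSD2, were kept in RPMI 1640 with 10% FCS at 37 °C, 5% CO₂. They were seeded in DMEM with FCS, then after 24 h switched to serum-free DMEM. Test compound was added in DMSO (1% final) and pre-incubated 30 min. Unlabelled plus [³H]-E1 (50 nM final) was added for 2.5 h. Steroids were extracted with ether, and E2 formed was quantified by HPLC with radiodetection.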

Another series has as its system T47D. Put plainly: Estrogenic effect in human T47D cells assessed as stimulation of cell proliferation at 100 nM by MTT assay. It is filed as functional, cell-based. The method, boiled down: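 T-47D cells grown 48 h in phenol red-free RPMI 1640 with 5% DCC-FCS, then treated with compound at 100 nM final (ethanol 1% final). E2 0.1 nM as positive control, ethanol as negative control. Medium and additives renewed every 2–3 days; after 8 days MTT reduction read at 590 nm. Stimulation = (proliferation relative to control set at 1, minus 1) × 100%.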

Series [6] in a line: Apparent permeability across human Caco-2 cells. It is filed as ADME, cell-based. The method, boiled down: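 Caco-2 monolayers cultured 10 days at higher seeding density; cassette dosing with four reference compounds; donor concentration 50 µM in 0.2 M MES pH 6.5 with 1% ethanol or DMSO. Acceptor sampled at 0, 60, 120, 180 min, donor at 0 and 180 min; LC/MS/MS analysis; triplicate runs; monolayer integrity by TEER and lucifer yellow.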
For orientation: Caco-2 monolayers are a common model of the intestinal barrier.

Chain of Estrogen receptor beta (Homo sapiens) (Q92731 whole entry): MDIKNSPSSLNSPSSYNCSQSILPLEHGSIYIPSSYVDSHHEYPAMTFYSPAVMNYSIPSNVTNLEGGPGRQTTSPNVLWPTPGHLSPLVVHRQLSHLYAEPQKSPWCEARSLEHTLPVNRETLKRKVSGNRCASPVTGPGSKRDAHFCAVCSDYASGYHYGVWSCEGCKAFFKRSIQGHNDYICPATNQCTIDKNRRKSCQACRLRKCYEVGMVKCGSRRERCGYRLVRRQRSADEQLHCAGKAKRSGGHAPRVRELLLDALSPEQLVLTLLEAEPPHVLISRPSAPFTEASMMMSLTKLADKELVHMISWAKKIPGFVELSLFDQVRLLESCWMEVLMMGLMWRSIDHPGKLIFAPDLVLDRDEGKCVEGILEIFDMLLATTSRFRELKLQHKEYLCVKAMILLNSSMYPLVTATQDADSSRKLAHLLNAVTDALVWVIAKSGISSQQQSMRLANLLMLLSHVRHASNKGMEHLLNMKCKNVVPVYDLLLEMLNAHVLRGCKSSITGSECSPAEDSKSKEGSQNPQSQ

With `Oc1ccc(-c2cn(-c3cccc(O)c3)nn2)cc1`, the pIC50 (commonly −log10 of the IC50, conventionally taken in molar units) was 5.14 in series [1] and 6.08 in series [3]. Moreover, the RBA in series [2] and in series [4] was 0.01% each time. Besides, the Ratio IC50 in the series filed under Homo sapiens came to 9.
Regarding `Oc1ccc(-c2cnc(-c3cccc(O)c3)o2)cc1`, the pIC50 was 4.76 in series [1], 6.42 in series [5] and 6.51 in series [3]. Besides, the result with T47D was inactive. Further, in series [6], the Papp (usually a coefficient for how fast a substance crosses the barrier) was 7.9 ×10⁻⁶ cm/s. In addition, the RBA stood at 0.5% in series [2] and 0.01% in series [4]. For the same molecule, the Ratio IC50 in the series filed under Homo sapiens is 56.
For `Oc1ccc(-n2cc(-c3cccc(O)c3)nn2)cc1`, the pIC50 in series [1] was 5.09; in series [3], 5.88. For the same molecule, the RBA in series [2] and in series [4] was below 0.01% throughout. Further, in the series filed under Homo sapiens, the Ratio IC50 stood at 6.
Regarding `Oc1ccc(-c2cc(-c3cccc(O)c3)on2)cc1`, the pIC50 in series [1] is 6.57; in series [3], 5.79. Also, the figures for the RBA in series [2] and in series [4] were below 0.01% and 0.01%, respectively. Further, the Ratio IC50 in the series filed under Homo sapiens was determined as 0.2.
For `Oc1ccc(-c2coc(-c3cccc(O)c3)n2)cc1` the same measures were 6.60, 5.73, 0.01%, 0.01% and 0.1.
